Test results reported in ChEMBL document CHEMBL1149292, “A rational utilization of high-throughput screening affords selective, orally bioavailable 1-benzyl-3-carboxyazetidine sphingosine-1-phosphate-1 receptor agonists” (J Med Chem, 2004).
Activity calls are given as the source filed them. No cut-off for these calls is given here.

Assays:
[1] = Plasma clearance in rat at 2 mg/kg, po and 1 mg/kg, iv; type: ADME, organism-based
Procedure, shortened: (§1)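 Rat PK at 2.0 mpk po and 1.0 mpk iv. Plasma compound levels measured.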

[2] = target: T1, Sphingosine 1-phosphate receptor 1 (Homo sapiens, UniProt P21453); experiment: Activity at human S1P1 receptor expressed in CHO cells by [35S]GTPgammaS binding assay; type: functional, cell-based
Procedure, shortened: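 Agonism measured as ligand-induced [35S]-GTPγS binding to membranes of CHO cells stably expressing the human S1P receptor.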

[3] = target: T2, Sphingosine 1-phosphate receptor 4 (Homo sapiens, UniProt O95977); experiment: Displacement of [33P]sphingosine 1 phosphate from human S1P4 receptor expressed in CHO cells; type: cell-based
T2 sequence (O95977 whole entry): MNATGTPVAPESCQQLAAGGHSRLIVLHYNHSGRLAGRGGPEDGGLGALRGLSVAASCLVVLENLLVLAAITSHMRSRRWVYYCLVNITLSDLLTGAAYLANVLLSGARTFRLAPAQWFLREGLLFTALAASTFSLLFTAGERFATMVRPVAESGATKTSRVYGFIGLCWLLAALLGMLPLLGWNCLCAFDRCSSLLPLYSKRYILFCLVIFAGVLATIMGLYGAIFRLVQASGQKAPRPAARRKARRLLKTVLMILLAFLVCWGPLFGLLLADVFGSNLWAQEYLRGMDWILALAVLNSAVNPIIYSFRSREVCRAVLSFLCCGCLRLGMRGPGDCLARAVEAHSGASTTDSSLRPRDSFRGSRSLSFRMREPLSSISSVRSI
Procedure, shortened: (§2)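 Competition binding with [33P]-labeled S1P on membranes of CHO cells stably expressing each human S1P receptor. Values are the mean of n = 3 determinations.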

Mus musculus = experiment: Decrease in peripheral blood lymphocytes in po dosed mouse after 3 hrs; type: functional
Procedure, shortened: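 Compound given orally to mice. Peripheral blood lymphocyte counts taken 3 h after dosing, expressed as average percent decrease in n = 3 animals versus controls (n = 3). ED50 from dose-titration.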

[4] = target: Sphingosine 1-phosphate receptor 3 (Homo sapiens, UniProt Q99500); experiment: Displacement of [33P]sphingosine 1 phosphate from human S1P3 receptor expressed in CHO cells; type: cell-based
[5] = Bioavailability in rat at 2 mg/kg, po and 1 mg/kg, iv; type: ADME, organism-based; conditions: in vivo; procedure, shortened: as §1
[6] = Cmax in rat at 2 mg/kg, po and 1 mg/kg, iv; type: ADME, organism-based; conditions: in vivo; procedure, shortened: as §1
[7] = target: Sphingosine 1-phosphate receptor 2 (Homo sapiens, UniProt O95136); experiment: Displacement of [33P]sphingosine 1 phosphate from human S1P2 receptor expressed in CHO cells; type: cell-based
[8] = target: T1, Sphingosine 1-phosphate receptor 1; experiment: Displacement of [33P]sphingosine 1 phosphate from human S1P1 receptor expressed in CHO cells; type: cell-based
[9] = Half life in rat at 2 mg/kg, po and 1 mg/kg, iv; type: ADME, organism-based; conditions: in vivo; procedure, shortened: as §1
[10] = Volume of distribution at steady state in rat at 2 mg/kg, po and 1 mg/kg, iv; type: ADME, organism-based; conditions: in vivo, read-out: Vdss
[11] = target: Sphingosine 1-phosphate receptor 5 (Homo sapiens, UniProt Q9H228); experiment: Displacement of [33P]sphingosine 1 phosphate from human S1P5 receptor expressed in CHO cells; type: cell-based; procedure, shortened: as §2
[12] = Oral bioavailability in rat; type: ADME, organism-based; conditions: in vivo
[13] = Half life in rat; type: ADME, organism-based; conditions: in vivo
[14] = Bioavailability in Beagle dog at 1 mg/kg, po and 0.5 mg/kg, iv; type: ADME, organism-based, Canis lupus familiaris; conditions: in vivo
Procedure, shortened: (§3)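 Single-dose PK at 1.0 mpk po and 0.5 mpk iv. Plasma compound levels measured.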

[15] = Bioavailability in rhesus monkey at 1 mg/kg, po and 0.5 mg/kg, iv; type: ADME, organism-based, Macaca mulatta; conditions: in vivo; procedure, shortened: as §3
Canis familiaris [16] = experiment: Cmax in Beagle dog at 1 mg/kg, po and 0.5 mg/kg, iv; type: ADME, organism-based, Canis lupus familiaris; conditions: in vivo; procedure, shortened: as §3
Canis familiaris [17] = experiment: Plasma clearance in Beagle dog at 1 mg/kg, po and 0.5 mg/kg, iv; type: ADME, organism-based, Canis lupus familiaris; conditions: in vivo; procedure, shortened: as §3
[18] = Half life in Beagle dog at 1 mg/kg, po and 0.5 mg/kg, iv; conditions: in vivo
Canis familiaris [19] = experiment: Maximal decrease in peripheral blood lymphocyte in Beagle dog at 1 mg/kg, po after 24 hrs; type: functional, organism-based; set-up: dose 1 mg/kg; conditions: Canis lupus familiaris
Procedure, shortened: (§4)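 Complete blood counts run alongside plasma concentrations after a single 1.0 mpk oral dose in beagle dog or rhesus monkey. Lymphocyte counts followed over time, with PBL lowering assessed at 24 h postdose.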

[20] = Volume of distribution at steady state in rhesus monkey at 1 mg/kg, po and 0.5 mg/kg, iv; type: ADME, organism-based, Macaca mulatta; conditions: in vivo, read-out: Vdss
[21] = Cmax in rhesus monkey at 1 mg/kg, po and 0.5 mg/kg, iv; type: ADME, organism-based, Macaca mulatta; conditions: in vivo; procedure, shortened: as §3
[22] = Plasma clearance in rhesus monkey at 1 mg/kg, po and 0.5 mg/kg, iv; type: ADME, organism-based, Macaca mulatta; procedure, shortened: as §3
Rhesus monkey = experiment: Maximal decrease in peripheral blood lymphocyte in rhesus monkey at 1 mg/kg, po after 24 hrs; type: functional, organism-based; set-up: dose 1 mg/kg; conditions: Macaca mulatta; procedure, shortened: as §4
[23] = Half life in rhesus monkey at 1 mg/kg, po and 0.5 mg/kg, iv; conditions: in vivo
[24] = Volume of distribution at steady state in Beagle dog at 1 mg/kg, po and 0.5 mg/kg, iv; type: ADME, organism-based, Canis lupus familiaris; conditions: in vivo, read-out: Vdss

Sphingosine 1-phosphate receptor 3, sequence (Q99500 whole entry): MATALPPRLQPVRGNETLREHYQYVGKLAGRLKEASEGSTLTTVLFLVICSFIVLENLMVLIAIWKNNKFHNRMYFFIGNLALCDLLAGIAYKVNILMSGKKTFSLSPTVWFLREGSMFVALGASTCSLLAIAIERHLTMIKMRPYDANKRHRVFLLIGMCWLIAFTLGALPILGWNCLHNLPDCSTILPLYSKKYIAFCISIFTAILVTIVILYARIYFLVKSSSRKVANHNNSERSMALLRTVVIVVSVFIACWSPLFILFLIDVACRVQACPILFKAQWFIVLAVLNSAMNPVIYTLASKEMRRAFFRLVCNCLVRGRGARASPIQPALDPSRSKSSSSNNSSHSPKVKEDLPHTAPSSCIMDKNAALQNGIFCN
Sphingosine 1-phosphate receptor 2, sequence (O95136 whole entry): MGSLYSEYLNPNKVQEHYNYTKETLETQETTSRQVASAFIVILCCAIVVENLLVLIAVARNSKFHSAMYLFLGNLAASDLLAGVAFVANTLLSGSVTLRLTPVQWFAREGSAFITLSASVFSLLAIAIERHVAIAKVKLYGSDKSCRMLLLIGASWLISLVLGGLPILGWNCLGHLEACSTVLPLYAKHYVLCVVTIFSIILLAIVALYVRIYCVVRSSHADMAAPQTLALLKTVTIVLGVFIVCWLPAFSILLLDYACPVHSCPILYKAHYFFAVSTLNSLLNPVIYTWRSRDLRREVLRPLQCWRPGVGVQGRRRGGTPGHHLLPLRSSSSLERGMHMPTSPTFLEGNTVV
Sphingosine 1-phosphate receptor 5, sequence (Q9H228 whole entry): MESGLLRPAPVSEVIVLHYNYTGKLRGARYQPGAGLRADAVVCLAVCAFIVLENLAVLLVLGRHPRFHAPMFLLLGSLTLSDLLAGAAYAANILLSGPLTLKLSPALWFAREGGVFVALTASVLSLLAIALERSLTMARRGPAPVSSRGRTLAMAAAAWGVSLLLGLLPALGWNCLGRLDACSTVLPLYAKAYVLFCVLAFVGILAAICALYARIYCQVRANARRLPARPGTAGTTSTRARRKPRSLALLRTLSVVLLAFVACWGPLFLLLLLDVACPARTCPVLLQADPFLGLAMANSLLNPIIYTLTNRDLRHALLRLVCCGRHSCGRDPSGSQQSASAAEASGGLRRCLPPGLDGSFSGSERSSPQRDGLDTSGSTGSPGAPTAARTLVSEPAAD
T1 sequence (P21453 whole entry): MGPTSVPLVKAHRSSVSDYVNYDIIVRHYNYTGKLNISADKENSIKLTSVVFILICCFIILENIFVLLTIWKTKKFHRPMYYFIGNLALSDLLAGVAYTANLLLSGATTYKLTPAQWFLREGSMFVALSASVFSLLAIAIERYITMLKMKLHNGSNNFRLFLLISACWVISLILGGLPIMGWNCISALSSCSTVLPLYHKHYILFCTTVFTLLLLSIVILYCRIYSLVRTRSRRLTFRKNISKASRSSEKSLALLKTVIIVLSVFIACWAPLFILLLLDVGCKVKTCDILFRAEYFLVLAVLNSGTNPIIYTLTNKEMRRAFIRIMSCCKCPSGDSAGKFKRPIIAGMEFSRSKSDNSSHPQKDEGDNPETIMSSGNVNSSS

Compound | EC50 [2] | IC50 [3] | ED50 (Mus musculus) [mg/kg] | IC50 [4] | IC50 [7] [µM] | IC50 [8] | IC50 [11] | other results
O=C(O)C1CN(Cc2ccc(OCc3cc(-c4ccccc4)c(C(F)(F)F)s3)c(Cl)c2)C1 | 0.0014 µM (agonist) | 1.3 µM (antagonist) | 0.54 | 2 µM (antagonist) | > 10 | 0.0032 µM (antagonist) | 0.018 µM (antagonist) | clearance [1]: 8.2 mL/min/kg; bioavailability [5]: 62%; Cmax [6]: 500 nM; half-life [9]: 7 h; Vd [10]: 3.8 L/kg
O=C(O)C1CN(Cc2ccc(OCc3cc(-c4ccccc4)c(C(F)(F)F)s3)c(Br)c2)C1 | 0.0033 µM (agonist) | 2.4 µM (antagonist) | – | > 10 µM | > 10 | 0.013 µM (antagonist) | 0.053 µM (antagonist) | –
CCCCCCCCCc1ccc(CN2CC(C(=O)O)C2)cc1 | – | 5.4 µM (antagonist) | 5.2 | 4.9 µM (antagonist) | > 10 | 0.018 µM (antagonist) | 0.011 µM (antagonist) | bioavailability [12]: > 70%; half-life [13]: 1.4 h
O=C(O)C1CN(Cc2ccc(OCc3cc(-c4ccccc4)c(C(F)(F)F)s3)c(F)c2)C1 | 0.0013 µM (agonist) | 2.7 µM (antagonist) | – | 2.1 µM (antagonist) | > 10 | 0.0027 µM (antagonist) | 0.041 µM (antagonist) | –
FC(F)(F)c1cccc(-c2noc(-c3cc(-c4ccccc4)c(C(F)(F)F)s3)n2)c1 | – | > 10 µM | – | > 10 µM | > 10 | – | 4.6 µM (antagonist) | –
FC(F)(F)c1sc(-c2nc(-c3ccccc3)no2)cc1-c1ccccc1 | – | > 10 µM | – | > 10 µM | > 10 | 0.025 µM (antagonist) | > 10 µM | –
FC(F)(F)c1sc(-c2nc(-c3ccc(Cl)cc3Cl)no2)cc1-c1ccccc1 | – | > 10 µM | – | > 10 µM | > 10 | 0.078 µM (antagonist) | > 10 µM | –
Cc1cc(CN2CC(C(=O)O)C2)cc(C)c1OCc1cc(-c2ccccc2)c(C(F)(F)F)s1 | 0.0013 µM (agonist) | 0.12 µM (antagonist) | – | 10 µM | > 10 | 0.004 µM (antagonist) | 0.012 µM (antagonist) | –
CCc1cc(CN2CC(C(=O)O)C2)ccc1OCc1cc(-c2ccccc2)c(C(F)(F)F)s1 | 0.0014 µM (agonist) | > 10 µM | – | 4.3 µM (antagonist) | > 10 | 0.0035 µM (antagonist) | 0.01 µM (antagonist) | –
Cc1cc(CN2CC(C(=O)O)C2)ccc1OCc1cc(-c2ccccc2)c(C(F)(F)F)s1 | 0.0008 µM (agonist) | 1.5 µM (antagonist) | 0.18 | 7.5 µM (antagonist) | > 10 | 0.0018 µM (antagonist) | 0.013 µM (antagonist) | bioavailability [14]: 100%; bioavailability [15]: 96%; clearance [1]: 8.2 mL/min/kg; Cmax (Canis familiaris [16]): 3200 nM; clearance (Canis familiaris [17]): 0.5 mL/min/kg; half-life [18]: 22.3 h; Activity (Canis familiaris [19]): Active; bioavailability [5]: 88%; Vd [20]: 1.2 L/kg; Cmax [21]: 1800 nM; clearance [22]: 1.3 mL/min/kg; Cmax [6]: 500 nM; Activity (Rhesus monkey): Active; half-life [9]: 8.9 h; half-life [23]: 12.6 h; Vd [10]: 5.7 L/kg; Vd [24]: 0.9 L/kg
